Data published in ChEMBL document CHEMBL4118027, “Preussilides A-F, Bicyclic Polyketides from the Endophytic Fungus Preussia similis with Antiproliferative Activity” (J Nat Prod, 2017).
Activity calls are given as the source filed them. The calls are words filed in the database; no cut-off is given here.

Assays:
Pseudomonas aeruginosa = experiment: Antibacterial activity against Pseudomonas aeruginosa PA14 by serial dilution method; format: functional, organism-based
U2OS [1] = experiment: Cell cycle arrest in human U2OS cells assessed as accumulation at S phase at 5 ug/ml after 18 hrs by propidium iodide staining based flow cytometry (reference value: 19%); format: functional
Method in brief: (§1)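 U2OS were seeded at 7 × 10^5/well in six-well plates and exposed to 5 or 10 μg/mL for 18 h after spreading, with untreated and DMSO mock controls. Cells were trypsinized, fixed in 2% PFA/PBS, then in ice-cold methanol 30 min. Staining: anti-tubulin/anti-lamin antibodies plus RNase A and propidium iodide. Flow cytometry assigned G1, S, G2-M and sub-G1 by DNA content.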

L929 [2] = experiment: Induction of nuclear fragmentation in mouse L929 cells at cytotoxic IC50 by DAPI staining based microscopic method; format: functional, cell-based
U2OS [3] = experiment: Cell cycle arrest in human U2OS cells assessed as small cells with reduced nuclear size at 5 ug/ml after 18 hrs by propidium iodide staining based flow cytometry (reference value: 0.19%); format: functional; design: scale not given: the % may be the effect or the level left; method in brief: as §1
Micrococcus luteus = experiment: Antibacterial activity against Micrococcus luteus DSM 1790 by serial dilution method; format: functional, organism-based
Caenorhabditis elegans = experiment: Nematicidal activity against Caenorhabditis elegans up to 100 ug/ml; format: functional, organism-based
U2OS [4] = experiment: Induction of morphological changes in human U2OS cells assessed as aberrantly sized cells with abnormal small nuclei formation at 0.25 to 5 ug/ml after 24 hrs by DAPI staining based immunofluorescence microscopic method; format: functional, cell-based
Method in brief: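 U2OS in DMEM (4.5 g/L glucose, 10% FBS), 37 °C, 7% CO2, seeded 3 × 10^4/well on fibronectin-coated coverslips and adhered 16 h. Treated 24 h at 0.25, 0.5, 2.5, 5 or 10 μg/mL (diluted from 1 mg/mL DMSO stock), DMSO control. Fixed in 4% PFA/PBS 20 min; anti-α-tubulin (DM1A), phalloidin-Alexa 488 and DNA stain; immunofluorescence imaging.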

U2OS [5] = experiment: Cell cycle arrest in human U2OS cells assessed as accumulation at G2/M phase at 10 ug/ml after 18 hrs by propidium iodide staining based flow cytometry (reference value: 24.3%); format: functional; method in brief: as §1
Rhodotorula glutinis = experiment: Antifungal activity against Rhodotorula glutinis DSM 10134 by serial dilution method; format: functional, organism-based
Candida albicans = experiment: Antifungal activity against Candida albicans DSM 1665 by serial dilution method; format: functional, organism-based
U2OS [6] = experiment: Cell cycle arrest in human U2OS cells assessed as accumulation at S phase at 10 ug/ml after 18 hrs by propidium iodide staining based flow cytometry (reference value: 19%); format: functional; method in brief: as §1
KB 3-1 = experiment: Cytotoxicity against human KB3-1 cells assessed as reduction in cell viability after 5 days by MTT assay; format: functional, cell-based; details: KB 3-1, 120 h
Method in brief: (§2)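 MTT viability assay run over 5 days on a panel of eight lines (L929, KB3.1, A431, A549, SKOV-3, PC-3, MCF-7, U2OS). IC50 values were derived.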

U2OS [7] = experiment: Cytotoxicity against human U2OS cells assessed as reduction in cell viability after 5 days by MTT assay; format: functional, cell-based; details: 120 h; method in brief: as §2
Lepidium sativum = experiment: Phytotoxicity against Lepidium sativum assessed as inhibition of seedling germination at 100 ug/disk; format: functional, organism-based
Yamadazyma tenuis = experiment: Antifungal activity against Candida tenuis MUCL 29892 by serial dilution method; format: functional, organism-based
U2OS [8] = experiment: Induction of apoptosis in human U2OS cells assessed as tubulin fragmentation up to 10 ug/ml after 18 hrs by flow cytometry; format: functional, cell-based; method in brief: as §1
U2OS [9] = experiment: Ratio of compound effect for induction of multipolar and duplicated spindle formation to compound effect for cytotoxicity for human U2OS cells; format: functional
Method in brief: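 Spindle arm: U2OS in DMEM (4.5 g/L glucose, 10% FBS) at 37 °C, 7% CO2, on fibronectin-coated coverslips, adhered 16 h. Treated 24 h at 0.25–10 μg/mL (diluted from 1 mg/mL DMSO stock) with a DMSO control, PFA-fixed, and anti-α-tubulin immunostained to score mitotic spindles. Cytotoxicity arm: 5-day MTT. Ratio compares spindle-inducing concentration with cytotoxic concentration.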

U2OS [10] = experiment: Induction of apoptosis in human U2OS cells assessed as caspase-3/7 cleavage at 10 ug/ml after 18 hrs by caspase-3/7 green reagent based flow cytometry (reference value: 8.04%)
U2OS [11] = experiment: Cell cycle arrest in human U2OS cells assessed as accumulation at sub-G1 phase at 10 ug/ml after 18 hrs by propidium iodide staining based flow cytometry (reference value: 0.19%); format: functional; method in brief: as §1
Bacillus subtilis = experiment: Antibacterial activity against Bacillus subtilis DSM 10 by serial dilution method; format: functional, organism-based
[12] = system: Chromobacterium violaceum; experiment: Antibacterial activity against Chromobacterium violaceum DSM 30191 by serial dilution method; format: functional, organism-based
A-431 = experiment: Cytotoxicity against human A431 cells assessed as reduction in cell viability after 5 days by MTT assay; format: functional, cell-based; details: A-431, 120 h; method in brief: as §2
U2OS [13] = experiment: Cell cycle arrest in human U2OS cells assessed as accumulation at G1 phase at 5 ug/ml after 18 hrs by propidium iodide staining based flow cytometry (reference value: 50.1%); format: functional; method in brief: as §1
U2OS [14] = experiment: Cell cycle arrest in human U2OS cells assessed as accumulation at G1 phase at 10 ug/ml after 18 hrs by propidium iodide staining based flow cytometry (reference value: 50.1%); format: functional; method in brief: as §1
L929 [15] = experiment: Cytotoxicity against mouse L929 cells assessed as reduction in cell viability after 5 days by MTT assay; format: functional, cell-based; details: L929, 120 h; method in brief: as §2
[16] = system: Mycolicibacterium smegmatis; experiment: Antibacterial activity against Mycobacterium smegmatis ATCC 700084 by serial dilution method; format: functional, organism-based
Sclerotinia sclerotiorum = experiment: Antifungal activity against Sclerotinia sclerotiorum DSM 1946 at 100 ug/disk after 5 days by disk diffusion assay; format: functional; details: DSM 1946, 120 h, read-out: IZ
Method in brief: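 Disk diffusion on YMG medium seeded with a mycelial suspension of the non-sporulating test fungus. Paper disks carried […] compound. Nystatin at 20 μg/disk was the positive control. Inhibition zone diameter (mm) was read after 5 days.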

A549 = experiment: Cytotoxicity against human A549 cells assessed as reduction in cell viability after 5 days by MTT assay; format: functional, cell-based; details: A549, 120 h; method in brief: as §2
Staphylococcus aureus = experiment: Antibacterial activity against Staphylococcus aureus DSM 346 by serial dilution method; format: functional, organism-based
U2OS [17] = experiment: Cell cycle arrest in human U2OS cells assessed as accumulation at G2/M phase at 5 ug/ml after 18 hrs by propidium iodide staining based flow cytometry (reference value: 24.3%); format: functional; method in brief: as §1
SK-OV-3 = experiment: Cytotoxicity against human SKOV3 cells assessed as reduction in cell viability after 5 days by MTT assay; format: functional, cell-based; details: SK-OV-3, 120 h; method in brief: as §2
U2OS [18] = experiment: Cell cycle arrest in human U2OS cells assessed as small cells with reduced nuclear size at 10 ug/ml after 18 hrs by propidium iodide staining based flow cytometry (reference value: 0.19%); format: functional; design: scale not given: the % may be the effect or the level left; method in brief: as §1
U2OS [19] = experiment: Induction of apoptosis in human U2OS cells assessed as lamin fragmentation up to 10 ug/ml after 18 hrs by flow cytometry; format: functional, cell-based; method in brief: as §1
PC-3 = experiment: Cytotoxicity against human PC3 cells assessed as reduction in cell viability after 5 days by MTT assay; format: functional, cell-based; details: PC-3, 120 h; method in brief: as §2

CC(=O)CC1=C(C)C=C2C[C@@H](C)C(=O)[C@@H](C)[C@@H]2[C@H]1/C=C(C)/C=C(C)/C=C/C(=O)O
Activity (Pseudomonas aeruginosa): inactive
Activity (U2OS [1]): 17.4%
Activity (L929 [2]): Active
Activity (U2OS [3]): 1.96%
Activity (Micrococcus luteus): inactive
Activity (Caenorhabditis elegans): inactive
Activity (U2OS [4]): Active
Activity (U2OS [5]): 10.8%
Activity (Rhodotorula glutinis): inactive
Activity (Candida albicans): inactive
Activity (U2OS [6]): 9.62%
IC50 (KB 3-1): 2.5 µM
IC50 (U2OS [7]): 6.8 µM
Activity (Lepidium sativum): inactive
Activity (Yamadazyma tenuis): inactive
Activity (U2OS [8]): Active
Ratio (U2OS [9]): 10 - 20
Activity (U2OS [10]): 5.72%
Activity (U2OS [11]): 21.9%
Activity (Bacillus subtilis): inactive
Activity [12]: inactive
IC50 (A-431): 10.1 µM
Activity (U2OS [13]): 56.3%
Activity (U2OS [14]): 50.7%
IC50 (L929 [15]): 9.1 µM
Activity [16]: inactive
zone of inhibition at 100 µg/disc (Sclerotinia sclerotiorum): 29 mm
IC50 (A549): 22.9 µM
Activity (Staphylococcus aureus): inactive
Activity (U2OS [17]): 19.1%
IC50 (SK-OV-3): 15.6 µM
Activity (U2OS [18]): 25.5%
Activity (U2OS [19]): Active
IC50 (PC-3): 18.4 µM
